Only some compounds are listed: those with a hit (about 2.9% of all), similar ones and a draw of the others.
HTRA1 inh = HTRA1 serine protease inhibitors, primary screen, biochemical, fluorescence polarization, HTS. Q92743. recombinant HTRA1, FP-rhodamine activity-based probe. inhibition, % at 5.96 µM. hit rate 0.5% among 340,000. AID 504803, 2011; in the data active = inhibition above about 36%
Target sequence (Q92743 whole entry, looked up): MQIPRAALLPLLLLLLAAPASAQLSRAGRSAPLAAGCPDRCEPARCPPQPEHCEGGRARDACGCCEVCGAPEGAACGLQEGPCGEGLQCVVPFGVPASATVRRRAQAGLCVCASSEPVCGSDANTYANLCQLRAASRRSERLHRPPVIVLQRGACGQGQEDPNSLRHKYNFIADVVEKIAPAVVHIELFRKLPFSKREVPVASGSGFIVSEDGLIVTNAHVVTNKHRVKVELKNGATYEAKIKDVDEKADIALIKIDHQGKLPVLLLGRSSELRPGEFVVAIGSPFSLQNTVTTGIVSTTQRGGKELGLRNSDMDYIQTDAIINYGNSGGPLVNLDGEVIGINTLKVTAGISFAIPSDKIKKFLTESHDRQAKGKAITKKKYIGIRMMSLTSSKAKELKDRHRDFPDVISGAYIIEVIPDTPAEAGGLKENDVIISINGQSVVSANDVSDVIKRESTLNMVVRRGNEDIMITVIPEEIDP
PRMT1 FP inh = PRMT1 methyltransferase inhibitors, primary screen, biochemical, fluorescence polarization; recombinant PRMT1, activity-based probe fluorescence polarization; inhibition, % at 2.79 µM; hit rate 1.3% among 370,000; Protein arginine N-methyltransferase 1 (Homo sapiens), Q99873;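 active = inhibition above about 21% made by adding two undisclosed values, limit read from the data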
ATG4B inhibitor = ATG4B protease inhibitors, primary screen, biochemical, fluorescence, uHTS | hit rate 0.51% among 340,000 | AID 504462, 2011 | ATG4B cleavage of LC3-PLA2, NBD-HPC fluorescence, 1 h | inhibition, % at 8.33 µM; in the data active = inhibition above about 40%
TCR CD3 inh = inhibitors of human TCR-CD3 interaction, primary screen, biochemical, fluorescence, TAMRA-labeled TCR probe | T-cell receptor (TCR) | inhibition, % at 9.4 µM | hit rate 0.37% among 360,000; in the data active = inhibition above about 19%;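 note: recombinant mutant TCR 2C K166C tagged with TAMRA read by polarization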
ABHD4 inh = ABHD4 inhibitors, primary screen, biochemical, fluorescence polarization, mouse; (Lyso)-N-acylphosphatidylethanolamine lipase (Mus musculus), Q8VD66; purified mABHD4, FP-Rh probe fluorescence polarization; inhibition, % at 8.92 µM; hit rate 0.54% among 370,000; AID 720543, 2013;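 active = inhibition exceeding the mean over every tested compound plus 3 SD, cut at about 30% in these data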
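Assay system: mABHD4 protein; medium: HEPES pH 7.0, NaCl, Pluronic buffer; dosing: 8.92 µM, single dose; schedule: 45 min + 60 min at 25 °C; signal: FP readout, ex 525 nm / em 598 nm; read-out: normalized percent inhibition of probe labeling; repeats: single replicate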
SIAE primary = human SIAE inhibitors, primary screen, biochemical, fluorescence polarization, FP-Rh probe, 1536-well HTS; SIAE FP-Rh probe binding; inhibition, % at 9.66 µM; hit rate 0.69% among 370,000; AID 1053197, 2014;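 active = inhibition above a cutoff: mean of compounds within the control limits plus 3 SD of those, cut at about 17% in these data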
HTRA1 conf = HTRA1 protease inhibitors, retest, confirmation, biochemical, fluorescence polarization. shares compounds with HTRA1 inh. recombinant HTRA1, FP-rhodamine activity-based probe. inhibition, % at 5.96 µM. hit rate 66% among 1,600. AID 540248, 2011;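 active = mean inhibition over three repeats above a set limit taken from the earlier primary screen, cut at about 37% in these data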;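 note: inhibitors block probe binding so polarization drops and inhibition rises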
Numbers stand for hits; n = inactive; x = no result given.

SMILES	HTRA1 inh	PRMT1 FP inh	ATG4B inhibitor	TCR CD3 inh	ABHD4 inh	SIAE primary	HTRA1 conf
CCCC(=O)N1CCC[C@]2(CC[C@@H](CCC(=O)N(CC)CC)O2)C1	x	n	x	x	n	n	x
Cc1ccc(C(=O)NNC(=S)NC(=O)c2ccco2)cc1	n	n	n	n	n	n	x
Cc1ccc(/C=N/N2CCN(Cc3ccccc3)CC2)o1	n	n	n	n	n	n	x
CC(C)c1ccc(NC(=O)Nc2cc3sccc3n2C)cc1	46.8	n	n	n	n	n	n
Oc1cccc2ccc(/C=C/c3ccccc3Cl)nc12	46	n	n	n	n	n	57
CC1(C)CC2(CC(c3ccccc3F)c3ccc(O)c(O)c3O2)NC(=S)N1 (centres undefined)	60.9	n	n	n	n	n	58.0
Clc1ccc(-c2nnc3n2N=C(c2ccc(-c4ccccc4)cc2)CS3)cc1	x	n	x	x	n	n	x
Nc1ccc(Nc2ccccc2N)cc1	64	n	n	n	n	n	83
Cc1cc2cc(CNC(=S)Nc3ccc(OC(F)(F)F)cc3)ccc2n1C	41	n	n	n	n	n	n
C=CCN1C(=O)[C@@H](CC(=O)N2CCSCC2)[C@]2(C(=O)OCC)CCCCC/C=C/12	x	n	x	x	n	n	x
COC(=O)C1=C(C)NC(=O)/C1=C\c1cc(C)n(-c2cc(C)cc(C)c2)c1C	53	n	n	n	n	n	n
CCn1c(=O)n(CC(=O)N2CCN(C(C)=O)CC2)c(=O)c2ccccc21	x	n	x	x	n	n	x
CCOC(=O)C1=NN(C(=O)c2ccc(C)cc2)C(O)(c2ccc(Cl)cc2)C1 (centres undefined)	60	n	n	n	n	n	72
COc1cccc(CNc2ccc(N3CCC(C)CC3)cc2)c1OC	52	n	n	n	n	n	46
COC(=O)c1cccc(OCC(C)CN2CCC(C(O)(c3ccccc3)c3ccccc3)CC2)c1 (centres undefined)	x	n	x	x	n	n	x
CCc1ccc2[nH]c(=O)c(C3C(C#N)=C(N)Oc4c3ccc3cccnc43)cc2c1 (centres undefined)	82	n	n	n	n	n	n
CCn1c(=O)n2n(c1=O)[C@H]1C[N+](Cc3ccc4c(c3)OCO4)=C(N)NC1=C(C)C2	x	n	x	x	n	n	x
CC1=C2NC(N)=[N+](Cc3ccc4c(c3)OCO4)CC2n2c(=O)n(-c3ccccc3)c(=O)n2C1 (centres undefined)	x	n	x	x	n	n	x
C=CCN1[C@H](C#N)[C@@H](c2ccc(C#Cc3cccnc3)cc2)[C@H]1CO	x	n	x	x	n	n	x
COc1ccccc1C(=O)Nc1ccc(N2CCCCC2)cc1	n	n	n	n	n	n	x
Cc1ccc(C(=O)N/N=C/c2cn(Cc3ccccc3)c3ccccc23)cn1	n	n	n	n	n	n	x
O=C(CSc1nc2ccccc2s1)N1CCOCC1	161	n	n	n	n	n	n
Cc1ccc(C)c(Cn2c(=O)n(CCC(=O)NCc3ccco3)c(=O)c3ccccc32)c1	n	n	n	n	n	n	x
CC1CCCCN1C(=O)c1ccc(CNC(=O)c2cccc(Br)c2)cc1 (centres undefined)	x	n	x	x	n	n	x
Cc1ccc2c(c1)c(C)cc[n+]2Cc1ccccc1	42	n	n	n	n	n	n
CC(C)(C)c1cc(C(=O)N/N=C/c2ccccc2O)n(-c2ccccc2)n1	36.9	n	n	n	n	n	51.4
CC1=C(SCc2ccccc2)C(=O)c2ccccc2C1=O	42.3	65.9	n	n	70.0	n	36.5
Cc1c(N=C2C=CC(=O)c3ccccc32)c(=O)n(-c2ccccc2)n1C	37	n	n	n	n	n	n
NC(=S)n1[nH]c(-c2ccc([N+](=O)[O-])cc2)c(N=Nc2ccccc2[N+](=O)[O-])c1=O	n	n	n	n	n	n	x
Nc1c(Cl)ncnc1N/N=C/c1ccc2ccccc2n1	79	n	n	n	n	n	72

High-throughput results deposited in PubChem by several laboratories.
